pEC50: −log10 of the molar value. ≈ marks a conversion by molar mass, not a printed value. Calls of active or inactive are those of the source. The calls are words filed in the database; no cut-off is given here.
How the values were obtained:
[1] = biological target: T1, B-cell lymphoma 6 protein (Homo sapiens, UniProt P41182); assay: Degradation of BCL6 in human OCI-Ly1 cells incubated for 2 hrs by MSD assay; assay type: cell-based
Outline: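 Lysates were read by MSD sandwich immunoassay (goat capture, rabbit detection anti-BCL6, electrochemiluminescence). Signal was normalised to DMSO (high) and a reference degrader control at 2 μM (low). DC50 came from a four-parameter logistic fit, with Dmax reported.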

[2] = Cmax in BALB/c mouse at 1 mg/kg, iv or 5 mg/kg, po measured after 6 hrs post-dose by ESI-LCMS/MS based UPLC analysis; assay type: ADME, organism-based; set-up: time 6 hrs, dose 5 mg/kg, route po; details: in vivo
[3] = Toxicity in SCID mouse xenografted with human OCI-Ly1 cells assessed as noticeable adverse effects at 50 mg/kg, po measured for 12 to 24 hrs; assay type: organism-based; details: in vivo, time 12-24 hrs
Outline: (§1)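 Female SCID mice with subcutaneous OCI-Ly1 xenografts (1.5×10^7 cells in serum-free IMDM/Matrigel; tumours 0.4-0.6 cm³ at day 20) received one oral dose of 50 mg/kg or vehicle (DMSO/Kolliphor HS15/PEG400/HPMC). Groups of n=3 were sampled at 12, 16 and 24 h. Tumour lysates were analysed by Wes capillary electrophoresis, with BCL6 normalised to GAPDH.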

OCI-Ly1 = assay: Downregulation of BCL6 levels in human OCI-Ly1 cells xenografted in SCID mouse at 50 mg/kg, po measured for 12 to 24 hrs by capillary electrophoresis method; assay type: functional, organism-based; details: time lower […], time upper 24.0 hrs; outline: as §1
[4] = Toxicity in SCID mouse xenografted with human HT cells assessed as body weight loss at 50 mg/kg, po bid measured upto 22 days; assay type: organism-based; details: in vivo, 528 h, time < 22 day
Outline: (§2)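 HT cells grown in RPMI-1640 with 10% FBS, kept at 0.5-2 × 10^6 cells/mL. For implantation, 10^7 cells per 200 µL in serum-free RPMI plus an equal volume of Matrigel were injected subcutaneously at a single site in female SCID mice. At day 20, tumours of 0.4-0.6 cm³ were chosen, n=10 per group. Oral dosing at 50 mg/kg or vehicle was given every 12 h for 22 days (DMSO/Kolliphor HS15/PEG400/aqueous HPMC, 0.2 mL per 20 g).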

HT [5] = assay: Antitumor activity against human HT cells xenografted in SCID mouse assessed as reduction in tumor growth at 50 mg/kg, po bid measured upto 22 days; assay type: functional, organism-based; details: time <= 22.0 day; outline: as §2
[6] = Toxicity in BALB/c mouse at 1 mg/kg, iv or 5 mg/kg, po measured upto 24 hrs post-dose; assay type: organism-based; details: in vivo
[7] = Clearance in BALB/c mouse at 1 mg/kg, iv or 5 mg/kg, po measured after 6 hrs post-dose by ESI-LCMS/MS based UPLC analysis relative to hepatic blood flow; assay type: ADME, organism-based; details: in vivo
[8] = biological target: T1, B-cell lymphoma 6 protein
HT [9] = assay: Downregulation of BCL6 levels in human HT cells xenografted in SCID mouse at 50 mg/kg, po bid measured for 4 to 12 hrs post-dose by capillary electrophoresis method; assay type: functional, organism-based; details: time lower 4.0 hrs, time upper […]
Outline: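 Female SCID mice bearing subcutaneous HT xenografts (10^7 cells with Matrigel) were dosed orally at 50 mg/kg BID, every 12 h, for 22 days; vehicle was DMSO/Kolliphor HS15/PEG400/1.25% HPMC. Tumours were taken 4 and 12 h after the final dose, snap-frozen and bead-homogenised in Tris/Triton lysis buffer. Lysates at 0.0875 mg/ml were run on Wes capillary electrophoresis, with BCL6 normalised to GAPDH.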

[10] = Passive membrane permeability of compound in phosphate buffered saline at pH 7.4 at 10 uM incubated for 16 hrs by PAMPA assay based TQ-S LC-MS/MS analysis; assay type: ADME; details: read-out: permeability
Outline: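 PAMPA with a 2% phosphatidylcholine-in-dodecane membrane. Compound at 10 µM in PBS pH 7.4 containing 1% BSA was incubated 16 h at 30 °C. Supernatants were diluted and quantified by LC-MS/MS.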

[11] = Kinetic aqueous solubility of the compound in 1% DMSO/PBS at pH 7.4 incubated for 2 hrs by UV-vis detection based HPLC analysis; assay type: physicochemical; details: PBS with 1% DMSO, read-out: Kinetic_solubility
Outline: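 A 10 mM DMSO stock was diluted into PBS pH 7.4 to 100 µM final with 1% DMSO, shaken 2 h at 20 °C and centrifuged. The supernatant was mixed with DMSO and measured by HPLC-UV on a 5 min water:methanol gradient with 0.1% formic acid at 30 °C, against an external standard from the same stock.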

Compound | pEC50 [1] | other results
C[C@H]1C[C@@H](O)CN(c2ncc(Cl)c(Nc3ccc4c(c3)c3c(c(=O)n4C)OCC(F)(F)[C@H](C4CC4)N3)n2)C1 | 9.15 | Cmax [2]: 3950 nM; Activity [3]: Non-Toxic; Activity (OCI-Ly1): Active; Activity [4]: Non-Toxic; Activity (HT [5]): Active; Activity [6]: Non-Toxic; CLH [7]: 6%; pEC50 [8]: 9.00; Activity (HT [9]): Active
Cn1c(=O)c2c(c3cc(Nc4nc(N5CCC(F)(F)[C@@H](CO)C5)ncc4Cl)ccc31)N[C@@H](C1CC1)C(F)(F)CO2 | 8.57 | Papp at 16 h, 10 µM [10]: 21 ×10⁻⁶ cm/s; solubility kinetic at 2 h [11]: 13 µM (≈ 7.58 µg/mL)
Cn1c(=O)c2c(c3cc(Nc4nc(N5CCC(F)(F)[C@H](CO)C5)ncc4Cl)ccc31)N[C@@H](C1CC1)C(F)(F)CO2 | < 5.70 | 
Cn1c(=O)c2c(c3cc(Nc4nc(N5CCC(F)(F)[C@@H](O)C5)ncc4Cl)ccc31)N[C@@H](C1CC1)C(F)(F)CO2 | 8.15 | 
Cn1c(=O)c2c(c3cc(Nc4nc(N5CCC[C@H](O)C5)ncc4Cl)ccc31)N[C@@H](C1CC1)C(F)(F)CO2 | < 5.70 | 
C[C@@H]1CN(c2ncc(Cl)c(Nc3ccc4c(c3)n(CCC(C)(C)O)c(=O)n4C)n2)C[C@H](C)C1(F)F |  | Cmax [2]: 1580 nM; Papp at 16 h, 10 µM [10]: 33 ×10⁻⁶ cm/s; CLH [7]: 22%
Cn1c(=O)c2c(c3cc(Nc4nc(N5CCC(F)(F)[C@H](O)C5)ncc4Cl)ccc31)N[C@@H](C1CC1)C(F)(F)CO2 | < 5.70 | 
Cn1c(=O)c2c(c3cc(Nc4nc(N5CCC[C@@H](O)C5)ncc4Cl)ccc31)N[C@@H](C1CC1)C(F)(F)CO2 | < 5.70 | 
Cn1c(=O)n(CCC(C)(C)O)c2cc(Nc3nc(N4CCC(F)(F)C(O)C4)ncc3Cl)ccc21 (racemic) | 6.56 | 
C[C@H]1C[C@@H](O)CN(c2ncc(Cl)c(Nc3ccc4c(c3)n(CCC(C)(C)O)c(=O)n4C)n2)C1 (relative stereo) | 7.46 | 

The next lines start with results.

pEC50 [1] | Compound | other results
< 5.70 | C[C@@H]1C[C@H](N(C)C)CN(c2ncc(Cl)c(Nc3ccc4c(c3)c3c(c(=O)n4C)OCC(F)(F)[C@H](C4CC4)N3)n2)C1 | 
8.20 | C[C@H]1CCCN(c2ncc(Cl)c(Nc3ccc4c(c3)c3c(c(=O)n4C)OCC(F)(F)[C@H](C4CC4)N3)n2)C1 | 
8.01 | C[C@H]1C[C@@H](N(C)C)CN(c2ncc(Cl)c(Nc3ccc4c(c3)c3c(c(=O)n4C)OCC(F)(F)[C@H](C4CC4)N3)n2)C1 | 
< 5.70 | C[C@@H]1C[C@H](O)CN(c2ncc(Cl)c(Nc3ccc4c(c3)c3c(c(=O)n4C)OCC(F)(F)[C@H](C4CC4)N3)n2)C1 | Papp at 16 h, 10 µM [10]: 16 ×10⁻⁶ cm/s; pEC50 [8]: < 5.70
< 5.70 | C[C@@H]1C[C@@H](O)CN(c2ncc(Cl)c(Nc3ccc4c(c3)c3c(c(=O)n4C)OCC(F)(F)[C@H](C4CC4)N3)n2)C1 | 
< 5.70 | C[C@H]1C[C@H](O)CN(c2ncc(Cl)c(Nc3ccc4c(c3)c3c(c(=O)n4C)OCC(F)(F)[C@H](C4CC4)N3)n2)C1 | 
< 5.70 | CC(=O)N[C@H]1C[C@@H](C)CN(c2ncc(Cl)c(Nc3ccc4c(c3)c3c(c(=O)n4C)OCC(F)(F)[C@H](C4CC4)N3)n2)C1 | 
7.49 | C[C@@H]1CCCN(c2ncc(Cl)c(Nc3ccc4c(c3)c3c(c(=O)n4C)OCC(F)(F)[C@H](C4CC4)N3)n2)C1 | 
8.66 | CC(=O)N[C@@H]1C[C@H](C)CN(c2ncc(Cl)c(Nc3ccc4c(c3)c3c(c(=O)n4C)OCC(F)(F)[C@H](C4CC4)N3)n2)C1 | 
